Source: ChEMBL document CHEMBL1153193, “Microwave-assisted synthesis and structure-activity relationships of neuroactive pyrazolo[3,4-b]pyrrolo[3,4-d]pyridine derivatives” (Bioorg Med Chem Lett, 2010)

The molecules below were run on Mus musculus (assay: Sedative activity in Swiss mouse assessed as reduction of locomotor activity at 10 umol/kg, ip after 40 mins). Settings: in vivo; call rule not given here.
Assay type: organism-based
In short: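 Mice received a single screening dose intraperitoneally. Motor activity was counted over the 40 min after injection and expressed as movements per minute. An untreated control group and a midazolam reference group (2 mg/kg) were run alongside. Data are given as means ± SEM, and significance was tested against control.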
With `Cc1ccc(N2C(=O)c3cnc4c(c(C)nn4C)c3C2=O)cc1` the Activity was “Not Active”. `Cc1nn(C)c2ncc3c(c12)C(=O)N(c1ccc(C(=O)O)cc1)C3=O` was tested, and the Activity was “Not Active”. With `Cc1nn(-c2ccccc2)c2ncc3c(c12)C(=O)N(c1ccc([N+](=O)[O-])cc1)C3=O` the Activity was “Active”. `Cc1nn(-c2ccccc2)c2ncc3c(c12)C(=O)N(c1ccc(C(=O)O)cc1)C3=O` was tested, and the Activity was “Not Active”. `Cc1nn(C)c2ncc3c(c12)C(=O)N(c1ccccc1)C3=O` was tested, and the Activity was “Not Active”. In the case of `Cc1nn(-c2ccccc2)c2ncc3c(c12)C(=O)N(c1ccc(Cl)cc1)C3=O`, the Activity is reported as “Not Active”. With `Cc1ccc(N2C(=O)c3cnc4c(c(C)nn4-c4ccccc4)c3C2=O)cc1` the Activity was “Not Active”. For `COc1ccc(N2C(=O)c3cnc4c(c(C)nn4-c4ccccc4)c3C2=O)cc1`, the Activity was “Active”. In the case of `Cc1nn(-c2ccccc2)c2ncc3c(c12)C(=O)N(c1ccccc1)C3=O`, the Activity is reported as “Not Active”. With `Cc1nn(C)c2ncc3c(c12)C(=O)N(c1ccc([N+](=O)[O-])cc1)C3=O` the Activity was “Not Active”. For `Cc1nn(C)c2ncc3c(c12)C(=O)N(c1ccc(Cl)cc1)C3=O`, the Activity was “Not Active”. In the case of `COc1ccc(N2C(=O)c3cnc4c(c(C)nn4C)c3C2=O)cc1`, the Activity is reported as “Not Active”.
